Measurements from ChEMBL document CHEMBL3352559, “Synthesis and pharmacological investigation of aralkyl diamine derivatives as potential triple reuptake inhibitors” (Eur J Med Chem, 2014).

What was measured:
[1] = system: Salmonella typhimurium; assay: Mutagenic activity in Salmonella typhimurium TA98 assessed as number of reversion mutation at 3 ug/plate; type: toxicity, organism-based; conditions: salmonella enterica subsp. enterica serovar typhimurium
Method in brief: (§1)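 Ames reversion test in Salmonella typhimurium TA98 and TA100, with and without rat liver S9 metabolic activation. Compound was dissolved in DMSO and added at 3–5000 μg/plate. Each dose, vehicle and positive control was plated in triplicate, and revertant colonies were counted.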

[2] = system: Salmonella typhimurium; assay: Mutagenic activity in Salmonella typhimurium TA98 assessed as number of reversion mutation at 100 ug/plate; type: toxicity, organism-based; conditions: salmonella enterica subsp. enterica serovar typhimurium; method in brief: as §1
[3] = system: Salmonella typhimurium; assay: Mutagenic activity in Salmonella typhimurium TA100 assessed as number of reversion mutation at 30 ug/plate; type: toxicity, organism-based; conditions: salmonella enterica subsp. enterica serovar typhimurium; method in brief: as §1
[4] = target: Sodium-dependent dopamine transporter (Homo sapiens, UniProt Q01959); assay: Inhibition of [3H]-DA uptake in human dopamine transporter expressed in HEK293 cells by scintillation counting; type: cell-based
[5] = system: Salmonella typhimurium; assay: Mutagenic activity in Salmonella typhimurium TA100 assessed as number of reversion mutation at 1000 ug/plate; type: toxicity, organism-based; conditions: salmonella enterica subsp. enterica serovar typhimurium; method in brief: as §1
[6] = system: Salmonella typhimurium; assay: Mutagenic activity in Salmonella typhimurium TA100 assessed as number of reversion mutation at 5000 ug/plate; type: toxicity, organism-based; conditions: salmonella enterica subsp. enterica serovar typhimurium; method in brief: as §1
[7] = system: Rattus norvegicus; assay: Antidepressant activity in rat assessed as reduction in immobility time at 10 mg/kg, po by forced swimming test relative to control; type: functional
Method in brief: (§2)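 Male rats dosed orally at 5, 10 or 20 mg/kg alongside vehicle and venlafaxine 30 mg/kg PO groups. 1 h post-dose, each rat placed in a glass cylinder (40 cm × 18 cm) holding 15 cm of 25 ± 1 °C water. Immobility time recorded over a 6 min trial; significant main effects followed by post hoc Fisher's test.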

[8] = system: Rattus norvegicus; assay: Antidepressant activity in rat assessed as reduction in immobility time at 20 mg/kg, po by forced swimming test relative to control; type: functional; method in brief: as §2
[9] = system: Rattus norvegicus; assay: Toxicity in rat assessed as effect on locomotion at 20 mg/kg, po after 60 mins by spontaneous locomotor test; type: organism-based; design: dose 20 mg/kg, route oral; conditions: in vivo, 1 h
Method in brief: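 Rats dosed orally at 20 mg/kg, with vehicle and venlafaxine 30 mg/kg PO as controls; 60 min later placed singly in novel 40×40×50 cm cages under dim light with sound attenuation; activity recorded automatically in 5 min bins over 30 min; mean ± SEM.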

[10] = Acute toxicity in KM mouse assessed as survival at 600 mg/kg, po up to 14 days (reference value: 100%); type: organism-based; design: dose 600 mg/kg, route oral; conditions: in vivo
[11] = Acute toxicity in KM mouse assessed as survival at 150 mg/kg, po up to 14 days (reference value: 100%); type: organism-based; design: dose 150 mg/kg, route oral; conditions: in vivo
[12] = AUC (0 to infinity) in Sprague-Dawley rat at 2 mg/kg, po; type: ADME, organism-based; design: dose 2 mg/kg, route oral, time infinity; conditions: plasma
Method in brief: (§3)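 Male SD rats, fasted overnight until 6 h post-dose. PO group received single 2 mg/kg with heparinized blood sampled at 5, 15, 30 min, 1, 2, 4, 8, 24 h. IV group received single 0.5 mg/kg via femoral vein with sampling at 5, 15, 30 min, 1, 2, 4 h. Plasma stored at -40 °C, quantified by LC/MS/MS; 24 rats per group.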

[13] = Apparent volume of distribution during terminal phase in Sprague-Dawley rat at 2 mg/kg, po; type: ADME, organism-based; design: dose 2 mg/kg, route oral; conditions: in vivo, read-out: Vz/F; method in brief: as §3
[14] = Apparent oral clearance in Sprague-Dawley rat at 2 mg/kg, po; type: ADME, organism-based; design: dose 2 mg/kg, route oral; conditions: in vivo; method in brief: as §3
[15] = Elimination half life in Sprague-Dawley rat at 2 mg/kg, po; type: ADME, organism-based; design: dose 2 mg/kg, route oral; conditions: in vivo, read-out: beta t1/2 (converted)
[16] = Cmax in Sprague-Dawley rat at 2 mg/kg, po; type: ADME, organism-based; design: dose 2 mg/kg, route oral; conditions: in vivo; method in brief: as §3
[17] = Oral bioavailability in Sprague-Dawley rat at 2 mg/kg; type: ADME, organism-based; conditions: in vivo
[18] = Drug uptake in Sprague-Dawley rat brain at 0.5 mg/kg iv after 4 hrs; type: ADME, organism-based; design: dose 0.5 mg/kg, route intravenous; conditions: read-out: Drug uptake
[19] = target: Adenosine receptor A1 (Homo sapiens) (UniProt P30542); assay: Displacement of [3H]-DPCPX from human adenosine A1 receptor at 10 uM relative to control
Method in brief: (§4)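 Outsourced CNS panel of 55 receptor binding assays run by Cerep. Compound tested at 10 μM, the default primary-binding concentration, with inhibition expressed relative to control. Inhibition above 50% taken as a significant effect.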

[20] = target: Adenosine receptor A3 (Homo sapiens) (UniProt P0DMS8); assay: Displacement of [3H]ABMECA from human adenosine A3 receptor at 10 uM relative to control; method in brief: as §4
[21] = target: Cannabinoid receptor 1 (Homo sapiens) (UniProt P21554); assay: Displacement of [3H]-CP55940 from human CB1 receptor at 10 uM relative to control; method in brief: as §4
[22] = target: Cholecystokinin receptor type A (Homo sapiens) (UniProt P32238); assay: Displacement of [125I]CCK-8s from human CCKA at 10 uM relative to control; method in brief: as §4
[23] = target: C-C chemokine receptor type 1 (Homo sapiens) (UniProt P32246); assay: Displacement of [125I]MIP-1alpha from human CCR1 receptor at 10 uM relative to control; method in brief: as §4
[24] = target: Histamine H2 receptor (Homo sapiens) (UniProt P25021); assay: Displacement of [125I]APT from human histamine H2 receptor at 10 uM relative to control; method in brief: as §4
[25] = target: Melatonin receptor type 1A (Homo sapiens) (UniProt P48039); assay: Displacement of 2-[125I]iodomelatonin from human melatonin MT1 receptor at 10 uM relative to control; method in brief: as §4
[26] = target: Kappa-type opioid receptor (Homo sapiens) (UniProt P41145); assay: Displacement of [3H]U69593 from human kappa opioid receptor at 10 uM relative to control
Method in brief: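 Outsourced CNS receptor panel (55 binding assays); compound tested at 10 μM in primary radioligand binding; specific binding inhibition expressed relative to control, with >50% inhibition taken as a significant effect.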

[27] = target: Prostaglandin E2 receptor EP4 subtype (Homo sapiens) (UniProt P35408); assay: Displacement of [3H]PGE2 from human EP4 receptor at 10 uM relative to control; method in brief: as §4
[28] = target: 5-hydroxytryptamine receptor 2B (Homo sapiens) (UniProt P41595); assay: Displacement of [125I] (+/-)DOI from human 5-HT2B receptor at 10 uM relative to control; method in brief: as §4
[29] = target: 5-hydroxytryptamine receptor 5A (Homo sapiens) (UniProt P47898); assay: Displacement of [3H]LSD from human 5-HT5A receptor at 10 uM relative to control; method in brief: as §4
[30] = target: 5-hydroxytryptamine receptor 6 (Homo sapiens) (UniProt P50406); assay: Displacement of [3H]LSD from human 5-HT6 receptor at 10 uM relative to control; method in brief: as §4
[31] = target: Somatostatin receptor (Homo sapiens) (UniProt P35346+P30874+P31391+P30872+P32745); assay: Displacement of [125ITyr11- somatostatin-14 from sst receptor (unknown origin) at 10 uM relative to control; type: protein assay; method in brief: as §4
[32] = species: Homo sapiens; assay: Inhibition of Kv channel (unknown origin) at 10 uM by [125I]alpha-dendrotoxin binding assay relative to control
Method in brief: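 Radioligand binding was run at a contract laboratory as part of a 55-target CNS receptor panel. Test concentration was 10 μM. Inhibition of specific binding was expressed relative to control, and inhibition greater than 50% was taken as significant.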

[33] = Drug uptake in Sprague-Dawley rat brain at 0.5 mg/kg ip after 1 hrs

Chain of Prostaglandin E2 receptor EP4 subtype (Homo sapiens) (P35408 whole entry): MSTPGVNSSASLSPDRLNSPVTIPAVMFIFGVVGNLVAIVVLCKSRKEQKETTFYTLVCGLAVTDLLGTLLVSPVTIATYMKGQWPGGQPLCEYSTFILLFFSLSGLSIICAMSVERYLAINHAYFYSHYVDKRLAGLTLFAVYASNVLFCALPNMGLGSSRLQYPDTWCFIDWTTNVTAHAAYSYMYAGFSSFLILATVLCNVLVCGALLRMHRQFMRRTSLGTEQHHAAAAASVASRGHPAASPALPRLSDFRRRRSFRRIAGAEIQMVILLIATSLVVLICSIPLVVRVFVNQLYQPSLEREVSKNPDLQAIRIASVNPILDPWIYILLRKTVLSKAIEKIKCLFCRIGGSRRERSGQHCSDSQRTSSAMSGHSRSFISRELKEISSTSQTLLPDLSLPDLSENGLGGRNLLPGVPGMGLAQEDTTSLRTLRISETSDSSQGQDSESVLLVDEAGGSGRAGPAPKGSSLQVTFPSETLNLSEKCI
Chain of Cholecystokinin receptor type A (Homo sapiens) (P32238 whole entry): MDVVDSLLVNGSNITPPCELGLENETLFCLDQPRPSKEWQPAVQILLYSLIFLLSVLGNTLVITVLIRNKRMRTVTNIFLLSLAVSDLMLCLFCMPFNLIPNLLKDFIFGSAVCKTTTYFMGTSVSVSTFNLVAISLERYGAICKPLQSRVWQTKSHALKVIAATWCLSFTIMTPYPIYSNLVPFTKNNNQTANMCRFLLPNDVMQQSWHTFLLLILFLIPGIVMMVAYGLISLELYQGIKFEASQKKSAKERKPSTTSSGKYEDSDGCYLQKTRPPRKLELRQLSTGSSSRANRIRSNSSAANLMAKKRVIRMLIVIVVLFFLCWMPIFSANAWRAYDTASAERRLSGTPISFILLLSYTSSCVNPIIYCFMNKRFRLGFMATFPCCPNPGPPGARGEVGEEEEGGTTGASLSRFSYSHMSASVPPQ
Chain of 5-hydroxytryptamine receptor 5A (Homo sapiens) (P47898 whole entry): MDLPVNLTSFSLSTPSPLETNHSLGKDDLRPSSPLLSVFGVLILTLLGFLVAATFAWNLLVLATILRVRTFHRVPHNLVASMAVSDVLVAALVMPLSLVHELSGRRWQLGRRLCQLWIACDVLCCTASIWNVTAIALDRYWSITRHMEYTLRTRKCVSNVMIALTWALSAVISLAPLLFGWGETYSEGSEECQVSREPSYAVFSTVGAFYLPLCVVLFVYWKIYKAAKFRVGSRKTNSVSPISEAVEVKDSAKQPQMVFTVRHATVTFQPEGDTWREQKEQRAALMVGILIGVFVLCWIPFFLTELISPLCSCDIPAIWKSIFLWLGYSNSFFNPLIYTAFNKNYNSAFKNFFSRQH
Chain of Sodium-dependent dopamine transporter (Q01959 whole entry): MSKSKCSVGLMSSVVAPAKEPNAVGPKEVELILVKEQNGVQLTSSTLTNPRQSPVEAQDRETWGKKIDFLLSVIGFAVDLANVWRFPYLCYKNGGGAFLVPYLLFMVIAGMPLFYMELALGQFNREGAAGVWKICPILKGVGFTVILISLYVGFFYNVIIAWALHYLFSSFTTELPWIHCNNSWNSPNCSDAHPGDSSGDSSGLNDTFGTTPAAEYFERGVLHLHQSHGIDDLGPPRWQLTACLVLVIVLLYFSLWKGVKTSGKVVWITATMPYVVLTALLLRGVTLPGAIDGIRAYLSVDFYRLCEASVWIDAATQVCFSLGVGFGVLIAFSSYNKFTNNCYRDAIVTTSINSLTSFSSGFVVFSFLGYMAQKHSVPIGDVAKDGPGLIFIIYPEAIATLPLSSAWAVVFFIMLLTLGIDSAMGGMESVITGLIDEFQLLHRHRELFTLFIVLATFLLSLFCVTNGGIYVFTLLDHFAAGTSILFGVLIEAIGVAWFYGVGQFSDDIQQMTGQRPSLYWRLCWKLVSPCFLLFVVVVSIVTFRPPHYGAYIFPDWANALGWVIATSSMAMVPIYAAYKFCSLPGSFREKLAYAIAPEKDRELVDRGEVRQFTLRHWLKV
Chain of Adenosine receptor A3 (Homo sapiens) (P0DMS8 whole entry): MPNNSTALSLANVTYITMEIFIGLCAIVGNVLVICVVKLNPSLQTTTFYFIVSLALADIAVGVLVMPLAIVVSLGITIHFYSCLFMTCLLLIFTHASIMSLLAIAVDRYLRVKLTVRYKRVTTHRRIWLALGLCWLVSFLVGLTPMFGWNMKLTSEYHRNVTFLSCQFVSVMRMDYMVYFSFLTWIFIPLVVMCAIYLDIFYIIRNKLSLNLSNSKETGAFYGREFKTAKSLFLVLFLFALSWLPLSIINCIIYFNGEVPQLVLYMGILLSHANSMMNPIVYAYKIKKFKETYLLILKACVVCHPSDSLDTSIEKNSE
Chain of Melatonin receptor type 1A (Homo sapiens) (P48039 whole entry): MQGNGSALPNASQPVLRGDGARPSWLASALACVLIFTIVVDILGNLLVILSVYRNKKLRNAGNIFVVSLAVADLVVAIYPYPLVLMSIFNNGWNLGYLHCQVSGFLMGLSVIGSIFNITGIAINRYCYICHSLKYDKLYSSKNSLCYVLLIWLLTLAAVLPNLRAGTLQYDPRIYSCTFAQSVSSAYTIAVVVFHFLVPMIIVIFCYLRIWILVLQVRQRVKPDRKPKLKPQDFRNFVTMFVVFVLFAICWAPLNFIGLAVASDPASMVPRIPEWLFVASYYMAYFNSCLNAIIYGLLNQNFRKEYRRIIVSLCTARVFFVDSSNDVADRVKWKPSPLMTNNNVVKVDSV
Chain of 5-hydroxytryptamine receptor 2B (Homo sapiens) (P41595 whole entry): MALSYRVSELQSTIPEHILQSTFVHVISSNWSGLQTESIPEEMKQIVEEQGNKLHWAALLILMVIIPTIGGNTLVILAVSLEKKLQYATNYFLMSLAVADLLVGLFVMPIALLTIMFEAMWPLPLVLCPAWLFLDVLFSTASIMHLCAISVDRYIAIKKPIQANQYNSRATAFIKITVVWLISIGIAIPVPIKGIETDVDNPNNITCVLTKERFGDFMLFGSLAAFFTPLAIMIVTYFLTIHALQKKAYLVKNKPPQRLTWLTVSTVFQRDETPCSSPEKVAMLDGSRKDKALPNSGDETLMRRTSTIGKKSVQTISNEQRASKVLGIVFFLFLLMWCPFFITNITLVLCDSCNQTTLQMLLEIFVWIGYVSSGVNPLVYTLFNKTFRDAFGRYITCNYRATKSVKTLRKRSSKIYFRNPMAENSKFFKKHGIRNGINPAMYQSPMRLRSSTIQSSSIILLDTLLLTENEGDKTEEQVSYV
Chain of Histamine H2 receptor (Homo sapiens) (P25021 whole entry): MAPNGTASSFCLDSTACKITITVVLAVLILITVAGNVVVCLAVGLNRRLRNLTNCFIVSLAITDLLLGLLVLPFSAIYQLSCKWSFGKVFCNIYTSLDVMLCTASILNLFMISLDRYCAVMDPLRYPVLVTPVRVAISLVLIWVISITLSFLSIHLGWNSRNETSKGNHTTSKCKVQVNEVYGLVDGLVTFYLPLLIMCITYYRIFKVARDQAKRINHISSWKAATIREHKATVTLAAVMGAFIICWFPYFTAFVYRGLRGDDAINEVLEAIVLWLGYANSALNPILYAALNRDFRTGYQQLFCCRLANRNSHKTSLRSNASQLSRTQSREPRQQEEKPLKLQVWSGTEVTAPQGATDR
Chain of Cannabinoid receptor 1 (Homo sapiens) (P21554 whole entry): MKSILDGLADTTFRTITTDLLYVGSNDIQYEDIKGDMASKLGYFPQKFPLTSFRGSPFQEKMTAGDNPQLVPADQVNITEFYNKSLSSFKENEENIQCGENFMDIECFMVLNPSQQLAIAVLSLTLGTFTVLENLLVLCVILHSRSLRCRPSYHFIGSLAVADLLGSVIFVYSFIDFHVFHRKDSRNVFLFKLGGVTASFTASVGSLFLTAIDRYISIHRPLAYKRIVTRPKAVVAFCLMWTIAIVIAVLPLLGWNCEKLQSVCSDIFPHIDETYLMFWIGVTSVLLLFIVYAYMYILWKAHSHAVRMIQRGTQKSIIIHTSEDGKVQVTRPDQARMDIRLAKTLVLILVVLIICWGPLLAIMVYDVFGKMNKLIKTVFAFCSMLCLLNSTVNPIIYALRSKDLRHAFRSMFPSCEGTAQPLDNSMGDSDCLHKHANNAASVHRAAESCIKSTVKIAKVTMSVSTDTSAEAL
Chain of 5-hydroxytryptamine receptor 6 (Homo sapiens) (P50406 whole entry): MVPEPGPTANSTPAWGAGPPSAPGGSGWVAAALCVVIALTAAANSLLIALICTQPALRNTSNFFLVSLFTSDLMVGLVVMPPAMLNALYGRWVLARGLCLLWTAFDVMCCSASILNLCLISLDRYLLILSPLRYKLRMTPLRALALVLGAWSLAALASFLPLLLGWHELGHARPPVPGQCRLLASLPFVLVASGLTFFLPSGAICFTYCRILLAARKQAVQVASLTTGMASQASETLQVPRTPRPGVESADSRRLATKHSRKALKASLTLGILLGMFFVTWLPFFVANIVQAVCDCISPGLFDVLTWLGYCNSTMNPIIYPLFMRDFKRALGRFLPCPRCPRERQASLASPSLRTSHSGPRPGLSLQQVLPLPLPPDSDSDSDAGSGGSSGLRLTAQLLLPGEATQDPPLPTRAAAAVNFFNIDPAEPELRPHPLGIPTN
Chain of Kappa-type opioid receptor (Homo sapiens) (P41145 whole entry): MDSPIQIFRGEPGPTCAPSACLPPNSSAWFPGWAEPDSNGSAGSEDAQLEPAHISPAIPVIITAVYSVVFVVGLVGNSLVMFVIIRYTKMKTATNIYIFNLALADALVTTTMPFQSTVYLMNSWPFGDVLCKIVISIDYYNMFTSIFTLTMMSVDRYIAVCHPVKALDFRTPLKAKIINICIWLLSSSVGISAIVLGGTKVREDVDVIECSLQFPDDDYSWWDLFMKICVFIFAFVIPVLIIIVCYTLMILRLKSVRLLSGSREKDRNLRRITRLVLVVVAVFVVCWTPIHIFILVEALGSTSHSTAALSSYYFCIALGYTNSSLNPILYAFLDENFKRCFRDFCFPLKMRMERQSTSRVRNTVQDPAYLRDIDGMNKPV

`CN(C)CCC(c1ccc(Cl)c(Cl)c1)N1CCOCC1` (stereo not drawn) showed an Activity [1] of 33, an Activity [2] of 41 and an Activity [3] of 75. The IC50 [4] was 247 nM, the Activity [5] was 87 and the Activity [6] was 77. The inhibition in vivo at 10 mg/kg [7] was 47%, the inhibition in vivo at 20 mg/kg [8] was 66% and the Activity [9] was “Non-toxic”. The survival at 336 h [10] was 80%, the survival at 336 h [11] was 100% and the AUC(0-inf) [12] was 80 ng·h/mL. For the same compound, the Vd/F [13] was 164 L/kg, the CL/F [14] was 417 mL/min/kg and the half-life [15] was 4.5 h. The Cmax [16] was 26.8 ng/mL, the bioavailability [17] was 19.4% and the concentration at 4 h [18] was 42.2 ng/mL. The inhibition [19] was 8.7%, the inhibition [20] was 2.6% and the inhibition [21] was -6.2%. For the same compound, the inhibition [22] was 1%, the inhibition [23] was 22.1% and the inhibition [24] was -8%. The inhibition [25] was -7.1%, the inhibition [26] was 11.2% and the inhibition [27] was -1.2%. The inhibition [28] was 19.2%, the inhibition [29] was 1.4% and the inhibition [30] was 2.4%. The inhibition [31] was 3.2%, the inhibition [32] was -3.6% and the concentration at 1 h [33] was 425 ng/mL.
